Measurements taken from ChEMBL document CHEMBL3734701, “Synthesis and antibacterial activity of 4″-O-(trans-β-arylacrylamido)carbamoyl azithromycin analogs” (2015).
≈ marks a conversion by molar mass, not a printed value.

Columns and labels:
Assay type in all cases: functional
Streptococcus pyogenes [1] = test: Antibacterial activity against clinically isolated erythromycin-susceptible Streptococcus pyogenes S2 by broth microdilution method
Outline: (§1)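 Broth microdilution MIC following the NCCL-recommended method. Panel of sensitive and resistant Gram-positive strains: S. pyogenes S2 (erythromycin-susceptible clinical isolate), S. aureus ATCC25923 and S. pneumoniae ATCC49619 (erythromycin-susceptible). Azithromycin and clarithromycin were run alongside as references.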

Streptococcus pyogenes [2] = test: Antibacterial activity against clinically isolated erythromycin-resistant Streptococcus pyogenes R2 by broth microdilution method
Outline: (§2)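 MICs measured in vitro by broth microdilution following NCCL recommendations, against a Gram-positive panel of sensitive and resistant strains. Azithromycin and clarithromycin were tested alongside as references.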

Staphylococcus aureus [3] = test: Antibacterial activity against erythromycin-susceptible Staphylococcus aureus ATCC 25923 by broth microdilution method; outline: as §1
Streptococcus pneumoniae [4] = test: Potency index, ratio of AZM MIC to test compound MIC for erythromycin-resistant Streptococcus pneumoniae B1 expressing ermB gene
Streptococcus pyogenes [5] = test: Potency index, ratio of EMA MIC to test compound MIC for clinically isolated erythromycin-resistant Streptococcus pyogenes R2
Streptococcus pneumoniae [6] = test: Potency index, ratio of EMA MIC to test compound MIC for erythromycin-resistant Streptococcus pneumoniae B1 expressing ermB gene
Staphylococcus aureus [7] = test: Antibacterial activity against clinically isolated penicillin-resistant Staphylococcus aureus by broth microdilution method
Outline: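 Clinical penicillin-resistant S. aureus isolate, not further characterized, tested in a Gram-positive panel. MIC was measured by broth microdilution following NCCL recommendations, with azithromycin and clarithromycin as references.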

Staphylococcus aureus [8] = test: Antibacterial activity against methicillin-susceptible Staphylococcus aureus ATCC 29213 by broth microdilution method; outline: as §2
Streptococcus pneumoniae [9] = test: Antibacterial activity against erythromycin-resistant Streptococcus pneumoniae B1 expressing ermB gene by broth microdilution method; outline: as §2
Streptococcus pneumoniae [10] = test: Antibacterial activity against erythromycin-resistant Streptococcus pneumoniae A22072 expressing mefA gene by broth microdilution method; outline: as §2
Streptococcus pneumoniae [11] = test: Antibacterial activity against erythromycin-susceptible Streptococcus pneumoniae ATCC 49619 by broth microdilution method; outline: as §1
Streptococcus pyogenes [12] = test: Potency index, ratio of AZM MIC to test compound MIC for clinically isolated erythromycin-resistant Streptococcus pyogenes R2
Streptococcus pneumoniae [13] = test: Antibacterial activity against erythromycin-resistant Streptococcus pneumoniae AB11 expressing ermB and mefA genes by broth microdilution method; outline: as §2
Streptococcus pneumoniae [14] = test: Potency index, ratio of EMA MIC to test compound MIC for erythromycin-resistant Streptococcus pneumoniae A22072 expressing mefA gene
Streptococcus pneumoniae [15] = test: Potency index, ratio of AZM MIC to test compound MIC for erythromycin-resistant Streptococcus pneumoniae A22072 expressing mefA gene

Row | Structure (SMILES) | MIC (Streptococcus pyogenes [1]) | MIC (Streptococcus pyogenes [2]) | MIC (Staphylococcus aureus [3]) | Ratio (Streptococcus pneumoniae [4]) | Ratio (Streptococcus pyogenes [5]) | Ratio (Streptococcus pneumoniae [6]) | MIC (Staphylococcus aureus [7]) | MIC (Staphylococcus aureus [8]) | MIC (Streptococcus pneumoniae [9]) | MIC (Streptococcus pneumoniae [10]) | MIC (Streptococcus pneumoniae [11]) | Ratio (Streptococcus pyogenes [12]) | MIC (Streptococcus pneumoniae [13]) | Ratio (Streptococcus pneumoniae [14]) | Ratio (Streptococcus pneumoniae [15])
1 | CC[C@H]1OC(=O)[C@@H](C)[C@H](O[C@@H]2C[C@](C)(OC)[C@H](OC(=O)NNC(=O)/C=C/c3ccc(Cl)cc3)[C@@H](C)O2)[C@H](C)[C@H](O[C@H]2O[C@@H](C)C[C@@H](N(C)C)[C@@H]2O)[C@@](C)(O)C[C@H](C)CN(C)[C@@H](C)[C@H](OC(=O)NCc2ccc(OC)cc2)[C@@]1(C)O | 0.5 µg/mL (≈ 0.441 µM) | 4 µg/mL (≈ 3.52 µM) | 0.5 µg/mL (≈ 0.441 µM) | 512 | 32 | 512 | 2 µg/mL (≈ 1.76 µM) | 2 µg/mL (≈ 1.76 µM) | 0.25 µg/mL (≈ 0.22 µM) | 0.12 µg/mL (≈ 0.106 µM) | 0.5 µg/mL (≈ 0.441 µM) | 32 | 1 µg/mL (≈ 0.881 µM) |  | 
2 | CC[C@H]1OC(=O)[C@@H](C)[C@H](O[C@H]2C[C@@](C)(OC)[C@@H](OC(=O)NNC(=O)/C=C/c3cccs3)[C@H](C)O2)[C@@H](C)[C@H](O[C@H]2O[C@@H](C)C[C@@H](N(C)C)[C@@H]2O)[C@@](C)(O)C[C@H](C)CN(C)[C@@H](C)[C@@H]2OC(=O)O[C@@]12C | 0.25 µg/mL (≈ 0.258 µM) | ≥ 128 µg/mL | 32 µg/mL (≈ 33 µM) |  |  |  | 64 µg/mL (≈ 66 µM) | 64 µg/mL (≈ 66 µM) | 2 µg/mL (≈ 2.06 µM) | 0.015 µg/mL (≈ 0.0155 µM) | 8 µg/mL (≈ 8.25 µM) |  | 4 µg/mL (≈ 4.13 µM) | 512 | 256
